The nature of series [1]: pKa value of the compound. Type of series: physicochemical. In a few lines:
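Protonation and anion-generation pKa values were determined spectrophotometrically.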

Series [2] deals with Human alphaherpesvirus 1. As to the kind of experiment: Inhibition of HSV-1 ribonucleotide reductase. Further details: concentration or dose not given beside the values. The conditions noted are these: concentration not given here. Put shortly: (§1)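 Partially purified HSV-1 ribonucleotide reductase, assayed by reduction of purified [14C]CDP in 200 mM Hepes Na+ pH 7.7, 10 mM dithiothreitol, 2 μM CDP (500 Ci/mol, 3–4 × Km), with and without 5 μM inhibitor unless otherwise indicated. First-order kinact (per hour) and v0 of decelerating product time courses come from iterative nonlinear least squares. kinact is the net increase over the uninhibited control, and % inhibition refers to v0.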

The test system of series [3] is Human alphaherpesvirus 1. In words: Inhibitory index against HSV-1 ribonucleotide reductase. Put shortly: (§2)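 Index per eq 1 combines kinact and percent inhibition of initial velocity from reductase reactions ±5 μM inhibitor (unless otherwise indicated). 0.99 is subtracted from the calculated ratio, so a non-inhibiting, non-inactivating compound scores zero. HSV-1 and human enzymes were assayed under their respective conditions.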

The test system of series [4] is Human alphaherpesvirus 1. In words: Inactivation of HSV-1 ribonucleotide reductase at rate constant K inact. Put shortly:
as §1

Series [5] addresses T1, Ribonucleoside-diphosphate reductase RR1 (Homo sapiens) (UniProt P23921+Q7LG56+P31350). In words: Inhibition of human ribonucleotide reductase. Further details: concentration or dose not given beside the values. The conditions noted are these: concentration not given here. Type of series: protein-complex assay. In a few lines:
(§3)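 The ATP contributed about 3 μM iron, keeping inhibitors iron-complexed. Reactions ran ±5 μM inhibitor unless otherwise indicated. kinact (per hour, net over the control) and v0 came from iterative nonlinear least-squares fits of decelerating time courses.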

In series [6] the target is T1, Ribonucleoside-diphosphate reductase RR1 (Homo sapiens). In words: Inhibitory index against human ribonucleotide reductase. Type of series: protein-complex assay. In a few lines:
as §2

Series [7] has the same target. As to the kind of experiment: Inactivation of human ribonucleotide reductase at rate constant K inact. Type of series: protein-complex assay. In a few lines:
as §3

Series [8] shares this target. In words: Apparent enzyme activity measured as the ratio of HSV-1 and human enzyme inhibition induces. The conditions noted are these: Human alphaherpesvirus 1. Type of series: functional. Put shortly: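 Apparent selectivity is the ratio of HSV-1 to human inhibition indices, each from eq 1 at 5 μM inhibitor or at the indicated concentration for each enzyme.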
A short description of series [9]: Partition coefficient (logD5.2) (octanol/pH 5.2 acetate buffer). Type of series: physicochemical.

This note sets out measurements from ChEMBL document CHEMBL1126084, “2-Acetylpyridine thiocarbonohydrazones. Potent inactivators of herpes simplex virus ribonucleotide reductase” (J Med Chem, 1992).

In general, pKa refers to the pH at which an ionisable group is half protonated. Usually inhibition stands for how much of the control response was suppressed. Usually kinact stands for the maximal first-order rate at which the target is inactivated. As usually defined, the logD is lipophilicity at a set pH, counting ionised and neutral species.

In series [1], `C/C(=N\N=C(/S)N/N=C(\S)Nc1ccc(C(F)(F)F)cc1)c1ccccn1` had a pKa of 3.87. Further, the inhibition in the series with Human alphaherpesvirus 1 [2] was determined as 59%; in [5] it was 19%. Also, the Inhibitory index with Human alphaherpesvirus 1 [3] turned out to be 80; in series [6] it was 0.23. In addition, the kinact in the series with Human alphaherpesvirus 1 [4] amounted to 33 h⁻¹; in [7] it was 0 h⁻¹. In [8], the Apparent selectivity (HSV-1/human inhibition index ratio) came to 350.

Take `C/C(=N\N=C(/S)N/N=C(\S)Nc1cccc(C(F)(F)F)c1)c1ccccn1`: in series [1], the pKa turned out to be 3.89. Also, the values for the inhibition (with Human alphaherpesvirus 1 [2]; in [5]) were 15% and 31%, respectively. For the same compound, the Inhibitory index in the series on Human alphaherpesvirus 1 [3] is 40; in [6] it was 1.9. The inactivation rate constant (kinact) in the series on Human alphaherpesvirus 1 [4] was determined as 34 h⁻¹; in series [7] it was 1 h⁻¹. Moreover, the Apparent selectivity (HSV-1/human inhibition index ratio) in [8] was found to be 21.

In the case of `C/C(=N\N/C(S)=N/N=C(\S)N(C)C)c1ccccn1`, in [9], the logD stood at 1.25. Besides, the inhibition with Human alphaherpesvirus 1 [2] stood at 39%; in series [5], 8%. The Inhibitory index in the series on Human alphaherpesvirus 1 [3] was determined as 14; in [6], 4.4. Moreover, the maximal inactivation rate constant (kinact) with Human alphaherpesvirus 1 [4] turned out to be 8 h⁻¹; in [7], 4 h⁻¹. In addition, the Apparent selectivity (HSV-1/human inhibition index ratio) in series [8] came out at 3.

In series [1], `C/C(=N\N=C(/S)N/N=C(\S)Nc1ccccc1Cl)c1ccccn1` registered a pKa of 3.94. In [9], this compound displayed a logD of 2.67. The inhibition in the series on Human alphaherpesvirus 1 [2] is 0%; in [5], 57%. Besides, the Inhibitory index in the series on Human alphaherpesvirus 1 [3] was found to be 27; in [6], 1.3. In addition, the maximal inactivation rate constant (kinact) in the series with Human alphaherpesvirus 1 [4] came out at 27 h⁻¹; in series [7], 0 h⁻¹. Also, in series [8], the Apparent selectivity (HSV-1/human inhibition index ratio) is 21.

`C/C(=N\N=C(/S)N/N=C(\S)Nc1cccc(I)c1)c1ccccn1`: the pKa in series [1] came out at 3.8. The figures for the inhibition (in the series with Human alphaherpesvirus 1 [2]; in [5]) were 27% and 7%, respectively. The Inhibitory index worked out at 34 in the series on Human alphaherpesvirus 1 [3] and 3.3 in series [6]. Besides, the results for the maximal inactivation rate constant (kinact) (in the series with Human alphaherpesvirus 1 [4]; in [7]) were 25 h⁻¹ and 3 h⁻¹, respectively. Moreover, the Apparent selectivity (HSV-1/human inhibition index ratio) in [8] came to 10.
